# The list is not random: actives were taken first. Their share in the collection is about 1.6%.
# Rin1-Abl PPI inh = human Rin1-Abl interaction inhibition; P00519+Q13671; TR-FRET Rin1/Abl binding, biochemical; inhibition, % at 7.35 µM; hit rate 0.4% among 360,000; in the data active = inhibition above about 5%, passing the limit was not always enough
# Arrestin-AP2 inh = blocks beta-arrestin peptide binding to AP2 adaptin | inhibition, % at 10 µM | FITC-arrestin peptide / GST-AP2 beads, flow cytometry; AP2 beta2 appendage carries R879A mutation | hit rate 0.31% among 340,000 | AID 504490;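 active = inhibition above a set limit, near 3 SD of compounds lacking own fluorescence, cut at about 54% in these data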;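 also: plate controls were DMSO wells for no effect and 5 µM unlabelled arrestin peptide for full effect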
#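 System: GST-tagged AP2 beta2-adaptin appendage (R879A) on 4 µm glutathione beads / Reagent: FITC-arrestin peptide, 50 nM / Detection: HyperCyt-sampled flow cytometry, FL1 channel, ex 488/em 535 nm / Timing: 12 min plus 1 h, RT / Buffer or medium: PBS plus Tween 20 (0.05%) and BSA (0.1%)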
# TbMetRS inhib = Trypanosoma brucei MetRS inhibition | purified T. brucei MetRS, ATP depletion, Kinase-Glo luminescence | inhibition, % at 11.9 µM | AID 624268 | hit rate 0.4% among 360,000;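 active = inhibition above a per-plate cutoff of the control wells' mean inhibition plus 3 SD, cut at about 5.5% in these data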;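 also: 0% = DMSO wells median and 100% = median of wells with control inhibitor compound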
#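 Test system – parasite MetRS enzyme · Reagent – substrates ATP, L-methionine and bulk Escherichia coli tRNA · Doses – 11.9 µM compound single dose, 0.9% DMSO · Times – 15 min enzyme-compound preincubation, 2 h reaction, 10 min detection, 25 °C · Signal – Kinase-Glo luminescence, ATP depletion format · Controls – DMSO-only wells as low control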
# MT1-MMP act inh = MT1-MMP (human) activation inhibition; P50281; HT1080 RFP-PRO-GFP cells, GFP/RFP ratio fluorescence, overnight; percent of plate control window, DMSO zero; GFP/RFP ratio change, % at 20 µM; hit rate 0.061% among 360,000; AID 651647;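 active = GFP/RFP ratio change of at least 30% with cell ATP level not reduced by more than half and red fluorescence within 50% of control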
#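 Assay system: HT1080 RFP-PRO-GFP cells. Benchmarks: DMSO vehicle wells and RFP-L50D-GFP reporter cell wells. Times: overnight cell settling, then overnight compound exposure, 37 °C, 5% CO2. Compound: 20 µM single dose, 1% DMSO. Read-out basis: GFP/RFP fluorescence ratio.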
# SKN-1 inh = inhibitors of C. elegans SKN-1. inhibition, % at 21.8 µM. C. elegans VP596 Pgst-4::GFP/RFP ratio, acrylamide-induced, 24 h. hit rate 0.49% among 360,000. AID 624304;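 active = interference check ratio from 0.5 to 1.5 plus GFP to RFP signal ratio inhibition reaching or exceeding a fixed threshold, cut at about 30% in these data, passing the limit was not always enough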
# Tb MetRS conf = Trypanosoma brucei MetRS inhibition confirmed | inhibition, % at 11.9 µM | T. brucei MetRS enzyme, luminescence (ATP depletion) | shares compounds with TbMetRS inhib | hit rate 93% among 1,400; in the data active = inhibition above about 7%
# Jurkat cytotox = kills Jurkat cells in T. brucei MetRS counterscreen. AID 624413. hit rate 12% among 1,400. Jurkat cells viability, ATP luminescence. inhibition, % at 8.3 µM. shares compounds with TbMetRS inhib; in the data active = inhibition above about 15%;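 also: 0% = vehicle and 100% = reference inhibitor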
# TbMetRS FP orth = T. brucei MetRS inhibition, orthogonal assay. shares compounds with TbMetRS inhib. purified T. brucei MetRS, fluorescence polarization. inhibition, % at 11.9 µM. hit rate 44% among 1,400; in the data active = inhibition above about 17%;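 also: 0% = vehicle wells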
# * marks the source's active call; other numbers are inactive results; . = no result given.
SMILES,Rin1-Abl PPI inh,Arrestin-AP2 inh,TbMetRS inhib,MT1-MMP act inh,SKN-1 inh,Tb MetRS conf,Jurkat cytotox,TbMetRS FP orth
O=C(NCc1nc2ccccc2[nH]1)C1=C[C@H](c2csc3ccccc23)C[C@H](OCc2ccc(CO)cc2)O1,1,6,58*,1,8,93*,4,62*
Cc1ccc(N=Nc2c(N)nn3c(C)cc(C)nc23)cc1,-3,2,0,6,6,.,.,.
Cc1ccc(S(=O)(=O)N2CCN(Cc3nc4ccccc4[nH]3)CC2)cc1C,-2,7,5.8*,1,-17,17*,0,5
COCC(=O)N(Cc1cc2cc(C)ccc2[nH]c1=O)c1cccc(C)c1C,0,8,5.6*,-3,21,12*,-2,-1
Clc1ccc(OCCSCc2nc3ccccc3[nH]2)cc1,-3,4,58*,-5,24,73*,5,48*
CN1CCN(c2ncnc3c2[nH]c2ccc(F)cc23)CC1,0,5,1,-1,2,.,.,.
O=C(Cc1ccc(Cl)cc1)Nc1cc(S(=O)(=O)N2CCOCC2)ccc1N1CCCC1,1,1,39*,-4,0,52*,-1,28*
O=C(CSc1nc2nn(-c3ccccc3)c(=O)c-2c2n1CCCCC2)c1ccc(OC(F)F)cc1,-4,-7,0,5,-15,.,.,.
Cc1ccc2nc(NCc3ccccc3)[nH]c2c1,2,-10,17*,2,0,28*,70*,13
COc1ccc(-n2cc(CNCC3CCOCC3)c(-c3cccc(F)c3)n2)cc1,3,16,1,-10,2,.,.,.
O=C(NCc1nc2ccccc2[nH]1)C1=C[C@@H](c2ccc(Br)cc2)C[C@@H](OCc2ccc(CO)cc2)O1,5,5,79*,8,0,101*,4,84*
COCCCn1cc(CN2CC(N3CCN(Cc4ccccc4F)CC3)CS2(=O)=O)nn1 (stereo not given),.,.,0,5,7,.,.,.
CCCCn1nnnc1C(c1cc2ccccc2o1)N1CCN(CC(=O)N2CCCC2)CC1 (stereo not given),.,.,0,0,6,.,.,.
CCc1ccc(NC(=O)CSc2nc3ncc(Br)cc3[nH]2)cc1,0,9,0,-2,2,.,.,.
O=C(CCCC1=NS(=O)(=O)c2ccccc2N1)OCc1ccc(Cl)cc1,2,22,20*,-1,4,44*,2,14
O=C(O)CC(O)C(=O)O (stereo not given),-2,-2,-1,10,15,.,.,.
COc1ccc(C2Nc3ccccc3C(=O)N2NS(=O)(=O)c2ccc(C)cc2)c(OC)c1 (stereo not given),0,16,0,-1,8,.,.,.
C[C@H]1CN([C@@H](C)CO)C(=O)CCCn2cc(nn2)CO[C@@H]1CN(C)C(=O)Nc1ccccc1F,-4,.,1,-1,10,.,.,.
Cc1nc(C(F)(F)F)ccc1C(=O)N1CCC1(C)C(=O)Nc1ccc2c(c1)OCO2 (stereo not given),2,.,0,6,15,.,.,.
S=c1nc(NCc2ccc3c(c2)OCO3)c2ccccc2[nH]1,2,20,-1,3,-4,.,.,.
Cc1cn([C@H]2C[C@H](O)[C@@H](CNC(=O)CNC(=O)CN)O2)c(=O)[nH]c1=O,-5,.,-1,0,-13,.,.,.
COCCN1CCN(C(=O)c2cc(COc3cc(C)ccc3C)on2)CC1,-2,-22,0,-4,-7,.,.,.
Cc1cccc(CNc2ncnc3[nH]ncc23)c1,-1,8,0,0,23,.,.,.
O=C(c1cccnc1)N1CCN(c2ccc([N+](=O)[O-])cc2Cl)CC1,-1,2,5.8*,7,10,17*,2,9
O=C(NNC(=O)c1ccc(-n2cncn2)c([N+](=O)[O-])c1)c1cccc(Cl)c1,-1,2,35*,4,10,59*,6,31*
SMILES,Rin1-Abl PPI inh,Arrestin-AP2 inh,TbMetRS inhib,MT1-MMP act inh,SKN-1 inh,Tb MetRS conf,Jurkat cytotox,TbMetRS FP orth
O=C(NCCc1nc2ccccc2[nH]1)/C(=C/c1ccc(F)cc1)NC(=O)c1ccco1,3,-1,3,-1,-8,.,.,.
O=C(NNC(=O)c1cc(-c2ccc(Cl)cc2Cl)nc2ccccc12)Nc1ccccc1,0,-1,39*,3,-10,95*,1,80*
COC(=O)CC/C(O)=C1\C(=O)CC(C)(C)CC1=NCc1nc2ccccc2[nH]1,-4,-2,48*,1,-4,67*,-4,35*
O=C(CCC(=O)OCc1ccc(C(=O)Oc2ccc(Cl)cc2)cc1)Nc1ccccc1,5,3,-1,3,-9,.,.,.
O=C(NC(Cc1ccccc1)c1nc2ccccc2[nH]1)c1ccc(Cl)c([N+](=O)[O-])c1 (stereo not given),-3,13,20*,-3,7,26*,11,12
CCc1ccccc1NC(=O)CNC(=O)c1ccc(-n2cncn2)c([N+](=O)[O-])c1,-2,-14,18*,-9,2,47*,-1,23*
CCCc1cc2c(cc1N(C)S(=O)(=O)c1ccccc1)OCO2,-1,-7,0,-7,9,.,.,.
CS(=O)(=O)n1nc(-c2ccc(Cl)cc2)nc1SCc1ccccc1,0,-1,6.7*,-2,19,4,4,7
CC(=O)c1cccc(NC(=O)C(C)N(C)CC(=O)Nc2ccc(Cl)cc2)c1 (stereo not given),0,-2,35*,3,-7,53*,6,25*
NC(=NCCc1c[nH]c2ccccc12)NC(=O)c1ccc(Cl)cc1,0,0,29*,.,-22,35*,2,16
c1ccc2[nH]c(NCc3ccc4c(c3)OCO4)nc2c1,4,0,18*,-4,3,30*,3,14
CCOc1ccc(N(CC(=O)NC2CCCCC2)C(=O)CNC(=O)c2cccs2)cc1,5,22,-1,0,5,.,.,.
CCOC(=O)N1CCN(c2ccccc2OC)CC1,0,51,-1,2,-7,.,.,.
O=C(NCc1cccc(Cl)c1)c1cccc(S(=O)(=O)N2CCCC2)c1,0,0,13*,-1,-2,43*,2,26*

# Assay outcomes (PubChem BioAssay)
